ChEMBL document CHEMBL1275435, “A naturally occurring proline-to-alanine amino acid change in Fks1p in Candida parapsilosis, Candida orthopsilosis, and Candida metapsilosis accounts for reduced echinocandin susceptibility” (Antimicrob Agents Chemother, 2008)
Converted amounts (≈) assume the structure as drawn. *1 amine or outer side, *2 acyl side, *3 side chain or, on linkers, in order; H or OH if unused. Where a SMILES comes first, the peptide text is derived from it. Bridges are numbered along the chain shown (N, C = ends). [ ]: non-standard residue; d: D form. The star is where a group is joined. pTerphenylCO(4''-OnC5H11) = CCCCCOc1ccc(-c2ccc(-c3ccc(C(=O)*)cc3)cc2)cc1; Orn(4R-OH,5R-OH) = O=C([C@H](C[C@@H](O)[C@@H](O)N[*:3])N[*:1])[*:2]; hTyr(3S-OH,4S-OH) = N[C@H](C(=O)O)[C@H](O)[C@@H](O)c1ccc(O)cc1; Pro(3S-OH,4S-Me) = C[C@H]1CN[C@H](C(=O)O)[C@H]1O; Hyp = O=C(O)[C@@H]1C[C@@H](O)CN1

Columns and labels:
Saccharomyces cerevisiae [1] = test: Antifungal activity against FKS1 deficient Saccharomyces cerevisiae BY4742 by CLSI method; type: functional
[2] = Inhibition of Candida parapsilosis ATCC 22019 glucan synthase by assessed as [3H]UDPG incorporation
Method in brief: (§1)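 Cells were grown with vigorous shaking at 30°C to early stationary phase in YPD. Membrane GS was partially purified by product entrapment, using 10-fold more cells for low-activity strains. The polymerization assay was started by adding GS, with drug serially diluted from 0.01 to 10,000 ng/ml. Reactions ran 60 min at 25°C and were stopped on ice. IC50 came from sigmoidal variable-slope fits, as arithmetic means ± SD of three repetitions on three days.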

Candida albicans [3] = test: Antifungal activity against Candida albicans M122 by CLSI method; type: functional
Candida metapsilosis [4] = test: Antifungal activity against Candida metapsilosis 960161 by CLSI method; type: functional; conditions: Lodderomyces metapsilosis
[5] = Inhibition of Candida orthopsilosis H10 glucan synthase assessed as [3H]UDPG incorporation; method in brief: as §1
Candida albicans [6] = test: Antifungal activity against Candida albicans Sc5314 by CLSI method; type: functional
[7] = Inhibition of Candida albicans M122 glucan synthase assessed as [3H]UDPG incorporation; method in brief: as §1
Candida metapsilosis [8] = test: Antifungal activity against Candida metapsilosis am-2006-0113 by CLSI method; type: functional; conditions: Lodderomyces metapsilosis
Saccharomyces cerevisiae [9] = test: Antifungal activity against Saccharomyces cerevisiae BY4742-FKS1P649A mutant by CLSI method; type: functional
Method in brief: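 Broth microdilution following CLSI M27-A2, run in YPD broth (1% yeast extract, 2% Bacto peptone, 2% dextrose). MICs are geometric means of at least three repetitions on three separate days.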

Candida orthopsilosis [10] = test: Antifungal activity against Candida orthopsilosis 981224 by CLSI method; type: functional; conditions: Lodderomyces orthopsilosis
[11] = Inhibition of Saccharomyces cerevisiae BY4742-FKS1P649A mutant glucan synthase assessed as [3H]UDPG incorporation; method in brief: as §1
Candida parapsilosis [12] = test: Antifungal activity against Candida parapsilosis H4 by CLSI method; type: functional; conditions: Lodderomyces parapsilosis
[13] = Inhibition of Saccharomyces cerevisiae BY4742 glucan synthase assessed as [3H]UDPG incorporation; method in brief: as §1
[14] = Inhibition of Candida glabrata ATCC 90030 glucan synthase assessed as [3H]UDPG incorporation; parameters: species or system Nakaseomyces glabratus; method in brief: as §1
[15] = Inhibition of Candida albicans ATCC 90028 glucan synthase assessed as [3H]UDPG incorporation; method in brief: as §1
[16] = Inhibition of Candida parapsilosis H4 glucan synthase assessed as [3H]UDPG incorporation; method in brief: as §1
[17] = Inhibition of Candida metapsilosis am-2006-0113 glucan synthase assessed as [3H]UDPG incorporation; method in brief: as §1
Nakaseomyces glabratus [18] = test: Antifungal activity against Candida glabrata T51916 by CLSI method; type: functional
[19] = Inhibition of Candida orthopsilosis 981224 glucan synthase assessed as [3H]UDPG incorporation; method in brief: as §1
Nakaseomyces glabratus [20] = test: Antifungal activity against Candida glabrata ATCC 90030 by CLSI method; type: functional
[21] = Inhibition of Candida metapsilosis 960161 glucan synthase assessed as [3H]UDPG incorporation; method in brief: as §1
[22] = Inhibition of Candida albicans ATCC 36082 glucan synthase assessed as [3H]UDPG incorporation; method in brief: as §1
[23] = Inhibition of Candida parapsilosis H5 glucan synthase assessed as [3H]UDPG incorporation; method in brief: as §1
Saccharomyces cerevisiae [24] = test: Antifungal activity against Saccharomyces cerevisiae BY4742 by CLSI method; type: functional
Candida parapsilosis [25] = test: Antifungal activity against Candida parapsilosis H5 by CLSI method; type: functional; conditions: Lodderomyces parapsilosis
Candida orthopsilosis [26] = test: Antifungal activity against Candida orthopsilosis H10 by CLSI method; type: functional; conditions: Lodderomyces orthopsilosis
Candida parapsilosis [27] = test: Antifungal activity against Candida parapsilosis ATCC 22019 by CLSI method; type: functional; conditions: Lodderomyces parapsilosis
[28] = Inhibition of Candida albicans Sc5314 glucan synthase assessed as [3H]UDPG incorporation; method in brief: as §1
[29] = Inhibition of Candida glabrata T51916 glucan synthase assessed as [3H]UDPG incorporation; parameters: species or system Nakaseomyces glabratus; method in brief: as §1
Candida albicans [30] = test: Antifungal activity against Candida albicans ATCC 90028 by CLSI method; type: functional
Candida albicans [31] = test: Antifungal activity against Candida albicans ATCC 36082 by CLSI method; type: functional

## CC[C@H](C)C[C@H](C)CCCCCCCCC(=O)N[C@H]1C[C@@H](O)[C@@H](NCCN)NC(=O)[C@@H]2[C@@H](O)CCN2C(=O)[C@H]([C@H](O)CCN)NC(=O)[C@H]([C@H](O)[C@@H](O)c2ccc(O)cc2)NC(=O)[C@@H]2C[C@@H](O)CN2C(=O)[C@H]([C@@H](C)O)NC1=O [CASPOFUNGIN]
Saccharomyces cerevisiae [1]
  MIC: 0.02 µg/mL (≈ 0.0183 µM)
[2]
  IC50: 0.02121 µg/mL (≈ 0.0194 µM)
  Ki: 0.04799 µg/mL (≈ 0.0439 µM)
Candida albicans [3]
  MIC: 4 µg/mL (≈ 3.66 µM)
Candida metapsilosis [4]
  MIC: 1 µg/mL (≈ 0.915 µM)
[5]
  IC50: 0.05816 µg/mL (≈ 0.0532 µM)
  Ki: 0.00429 µg/mL (≈ 0.00392 µM)
Candida albicans [6]
  MIC: 0.4 µg/mL (≈ 0.366 µM)
[7]
  IC50: 0.07948 µg/mL (≈ 0.0727 µM)
  Ki: 0.292 µg/mL (≈ 0.267 µM)
Candida metapsilosis [8]
  MIC: 0.79 µg/mL (≈ 0.723 µM)
Saccharomyces cerevisiae [9]
  MIC: 0.5 µg/mL (≈ 0.457 µM)
Candida orthopsilosis [10]
  MIC: 0.79 µg/mL (≈ 0.723 µM)
[11]
  IC50: 1.32867 µg/mL (≈ 1.22 µM)
  Ki: 1.215 µg/mL (≈ 1.11 µM)
Candida parapsilosis [12]
  MIC: 2.24 µg/mL (≈ 2.05 µM)
[13]
  IC50: 0.06554 µg/mL (≈ 0.0599 µM)
  Ki: 0.18394 µg/mL (≈ 0.168 µM)
[14]
  IC50: 0.00312 µg/mL (≈ 0.00285 µM)
[15]
  IC50: 0.00052 µg/mL (≈ 0.000476 µM)
  Ki: 0.00095 µg/mL (≈ 0.000869 µM)
[16]
  IC50: 0.07919 µg/mL (≈ 0.0724 µM)
  Ki: 0.00393 µg/mL (≈ 0.00359 µM)
[17]
  IC50: 0.04028 µg/mL (≈ 0.0368 µM)
  Ki: 0.0769 µg/mL (≈ 0.0703 µM)
Nakaseomyces glabratus [18]
  MIC: 2 µg/mL (≈ 1.83 µM)
[19]
  IC50: 0.07526 µg/mL (≈ 0.0688 µM)
  Ki: 0.0074 µg/mL (≈ 0.00677 µM)
Nakaseomyces glabratus [20]
  MIC: 0.1 µg/mL (≈ 0.0915 µM)
[21]
  IC50: 0.02515 µg/mL (≈ 0.023 µM)
  Ki: 0.08045 µg/mL (≈ 0.0736 µM)
[22]
  IC50: 0.0006 µg/mL (≈ 0.000549 µM)
  Ki: 0.00046 µg/mL (≈ 0.000421 µM)
[23]
  IC50: 0.01253 µg/mL (≈ 0.0115 µM)
  Ki: 0.00601 µg/mL (≈ 0.0055 µM)
Saccharomyces cerevisiae [24]
  MIC: 0.03 µg/mL (≈ 0.0274 µM)
Candida parapsilosis [25]
  MIC: 2.24 µg/mL (≈ 2.05 µM)
Candida orthopsilosis [26]
  MIC: 1 µg/mL (≈ 0.915 µM)
Candida parapsilosis [27]
  MIC: 1.4 µg/mL (≈ 1.28 µM)
[28]
  Ki: 0.00297 µg/mL (≈ 0.00272 µM)
[29]
  IC50: 0.1575 µg/mL (≈ 0.144 µM)
  Ki: 0.1945 µg/mL (≈ 0.178 µM)
Candida albicans [30]
  MIC: 0.2 µg/mL (≈ 0.183 µM)
Candida albicans [31]
  MIC: 0.2 µg/mL (≈ 0.183 µM)

## CCCCCOc1ccc(-c2ccc(-c3ccc(C(=O)N[C@H]4C[C@@H](O)[C@@H](O)NC(=O)[C@@H]5[C@@H](O)[C@@H](C)CN5C(=O)[C@H]([C@@H](C)O)NC(=O)[C@H]([C@H](O)[C@@H](O)c5ccc(O)cc5)NC(=O)[C@@H]5C[C@@H](O)CN5C(=O)[C@H]([C@@H](C)O)NC4=O)cc3)cc2)cc1 [ANIDULAFUNGIN] ({pTerphenylCO(4''-OnC5H11)}-[Orn(4R-OH,5R-OH)]T[Hyp][hTyr(3S-OH,4S-OH)]T[Pro(3S-OH,4S-Me)]; lactam 1-C)
Saccharomyces cerevisiae [1]
  MIC: 0.015 µg/mL (≈ 0.0132 µM)
[2]
  IC50: 0.44203 µg/mL (≈ 0.388 µM)
  Ki: 0.6395 µg/mL (≈ 0.561 µM)
Candida albicans [3]
  MIC: 0.15 µg/mL (≈ 0.132 µM)
Candida metapsilosis [4]
  MIC: 0.79 µg/mL (≈ 0.693 µM)
[5]
  IC50: 0.16317 µg/mL (≈ 0.143 µM)
  Ki: 0.111 µg/mL (≈ 0.0973 µM)
Candida albicans [6]
  MIC: 0.08 µg/mL (≈ 0.0702 µM)
[7]
  IC50: 0.53013 µg/mL (≈ 0.465 µM)
  Ki: 0.646 µg/mL (≈ 0.567 µM)
Candida metapsilosis [8]
  MIC: 0.63 µg/mL (≈ 0.553 µM)
Saccharomyces cerevisiae [9]
  MIC: 0.5 µg/mL (≈ 0.438 µM)
Candida orthopsilosis [10]
  MIC: 1.26 µg/mL (≈ 1.11 µM)
[11]
  IC50: 1.663 µg/mL (≈ 1.46 µM)
  Ki: 2.374 µg/mL (≈ 2.08 µM)
Candida parapsilosis [12]
  MIC: 2.24 µg/mL (≈ 1.96 µM)
[13]
  IC50: 0.10737 µg/mL (≈ 0.0942 µM)
  Ki: 0.06895 µg/mL (≈ 0.0605 µM)
[14]
  IC50: 0.00377 µg/mL (≈ 0.00331 µM)
[15]
  IC50: 0.00163 µg/mL (≈ 0.00143 µM)
  Ki: 0.00143 µg/mL (≈ 0.00125 µM)
[16]
  IC50: 0.11012 µg/mL (≈ 0.0966 µM)
  Ki: 0.3685 µg/mL (≈ 0.323 µM)
[17]
  IC50: 0.1264 µg/mL (≈ 0.111 µM)
  Ki: 0.0414 µg/mL (≈ 0.0363 µM)
Nakaseomyces glabratus [18]
  MIC: 1.59 µg/mL (≈ 1.39 µM)
[19]
  IC50: 0.1419 µg/mL (≈ 0.124 µM)
  Ki: 0.0465 µg/mL (≈ 0.0408 µM)
Nakaseomyces glabratus [20]
  MIC: 0.05 µg/mL (≈ 0.0438 µM)
[21]
  IC50: 0.1333 µg/mL (≈ 0.117 µM)
  Ki: 0.129 µg/mL (≈ 0.113 µM)
[22]
  IC50: 0.00183 µg/mL (≈ 0.0016 µM)
  Ki: 0.00063 µg/mL (≈ 0.000553 µM)
[23]
  IC50: 0.23707 µg/mL (≈ 0.208 µM)
  Ki: 0.43167 µg/mL (≈ 0.379 µM)
Saccharomyces cerevisiae [24]
  MIC: 0.03 µg/mL (≈ 0.0263 µM)
Candida parapsilosis [25]
  MIC: 1.59 µg/mL (≈ 1.39 µM)
Candida orthopsilosis [26]
  MIC: 0.79 µg/mL (≈ 0.693 µM)
Candida parapsilosis [27]
  MIC: 1.1 µg/mL (≈ 0.965 µM)
[28]
  IC50: 0.00089 µg/mL (≈ 0.000781 µM)
  Ki: 0.00133 µg/mL (≈ 0.00117 µM)
[29]
  IC50: 0.20686 µg/mL (≈ 0.181 µM)
  Ki: 0.712 µg/mL (≈ 0.624 µM)
Candida albicans [30]
  MIC: 0.02 µg/mL (≈ 0.0175 µM)
Candida albicans [31]
  MIC: 0.02 µg/mL (≈ 0.0175 µM)
